Data taken from ChEMBL document CHEMBL1641413, “Identification of 3-sulfonylindazole derivatives as potent and selective 5-HT(6) antagonists” (Bioorg Med Chem, 2011).
pIC50, pKi: −log10 of the molar value. Active and inactive are the calls of the source. No cut-off for these calls is given here.

Key:
[1] = target: T1, 5-hydroxytryptamine receptor 6 (Homo sapiens, UniProt P50406); test: Displacement of [3H]-LSD from cloned human 5-HT6 receptor expressed in human HeLa cells; type: cell-based
Method in brief: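 Radioligand displacement of [³H]-LSD from cloned human 5-HT6 receptors stably expressed in HeLa cells; compounds tested as HCl salts; Ki values determined in triplicate.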

[2] = target: T1, 5-hydroxytryptamine receptor 6; test: Antagonist activity at cloned human 5-HT6 receptor expressed in human HeLa cells assessed as inhibition of 5HT-induced cyclic AMP formation; type: functional, cell-based
[3] = target: T2, 5-hydroxytryptamine receptor 1A (Homo sapiens, UniProt P08908); test: Binding affinity to 5-HT1A receptor
T2 sequence (P08908 whole entry): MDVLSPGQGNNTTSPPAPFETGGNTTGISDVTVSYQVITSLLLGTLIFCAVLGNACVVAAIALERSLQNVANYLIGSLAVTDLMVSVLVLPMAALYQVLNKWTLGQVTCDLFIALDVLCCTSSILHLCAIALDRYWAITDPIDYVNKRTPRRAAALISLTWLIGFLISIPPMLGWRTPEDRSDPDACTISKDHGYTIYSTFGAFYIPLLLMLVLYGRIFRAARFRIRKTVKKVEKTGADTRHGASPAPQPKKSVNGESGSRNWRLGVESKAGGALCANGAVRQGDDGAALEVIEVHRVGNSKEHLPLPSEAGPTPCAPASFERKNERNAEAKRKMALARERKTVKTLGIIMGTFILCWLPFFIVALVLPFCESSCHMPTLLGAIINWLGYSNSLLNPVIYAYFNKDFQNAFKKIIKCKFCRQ

[4] = target: 5-hydroxytryptamine receptor 1B (Homo sapiens, UniProt P28222); test: Binding affinity to 5-HT1B receptor
[5] = target: 5-hydroxytryptamine receptor 1D (Homo sapiens, UniProt P28221); test: Binding affinity to 5-HT1D receptor
[6] = target: T3, 5-hydroxytryptamine receptor 2B (Homo sapiens, UniProt P41595); test: Binding affinity to 5-HT2B receptor
[7] = target: T4, 5-hydroxytryptamine receptor 2C (Homo sapiens, UniProt P28335); test: Binding affinity to 5-HT2C receptor
T4 sequence (P28335 whole entry): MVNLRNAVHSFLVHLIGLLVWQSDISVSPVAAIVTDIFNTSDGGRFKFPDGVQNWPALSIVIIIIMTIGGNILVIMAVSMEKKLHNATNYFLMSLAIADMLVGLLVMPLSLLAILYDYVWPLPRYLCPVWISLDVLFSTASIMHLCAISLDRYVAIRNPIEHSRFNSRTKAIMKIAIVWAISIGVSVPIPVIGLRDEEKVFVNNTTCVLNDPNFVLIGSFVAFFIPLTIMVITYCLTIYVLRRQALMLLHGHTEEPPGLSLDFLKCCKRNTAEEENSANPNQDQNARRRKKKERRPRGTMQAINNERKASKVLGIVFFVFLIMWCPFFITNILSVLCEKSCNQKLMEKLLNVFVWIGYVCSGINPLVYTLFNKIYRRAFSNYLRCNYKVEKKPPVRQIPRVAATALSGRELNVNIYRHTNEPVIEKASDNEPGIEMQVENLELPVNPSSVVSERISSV

[8] = target: 5-hydroxytryptamine receptor 7 (Homo sapiens, UniProt P34969); test: Binding affinity to 5-HT7 receptor
[9] = target: T5, Alpha-2A adrenergic receptor (Homo sapiens, UniProt P08913); test: Binding affinity to adrenergic alpha2A receptor
T5 sequence (P08913 whole entry): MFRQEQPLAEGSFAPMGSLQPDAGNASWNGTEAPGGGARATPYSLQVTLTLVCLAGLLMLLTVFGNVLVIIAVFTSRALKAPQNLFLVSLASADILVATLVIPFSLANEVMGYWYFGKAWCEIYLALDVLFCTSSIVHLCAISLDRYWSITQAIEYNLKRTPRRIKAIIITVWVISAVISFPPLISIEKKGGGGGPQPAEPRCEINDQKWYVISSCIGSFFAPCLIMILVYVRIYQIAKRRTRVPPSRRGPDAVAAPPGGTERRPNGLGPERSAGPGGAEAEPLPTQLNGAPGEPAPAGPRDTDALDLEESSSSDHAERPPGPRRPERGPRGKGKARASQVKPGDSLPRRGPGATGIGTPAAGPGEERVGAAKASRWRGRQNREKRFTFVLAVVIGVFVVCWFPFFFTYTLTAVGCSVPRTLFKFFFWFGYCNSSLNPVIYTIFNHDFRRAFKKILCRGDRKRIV

D(2) dopamine receptor = D(2) dopamine receptor (Homo sapiens, UniProt P14416); test: Binding affinity to dopamine D2 receptor
[10] = target: T3, 5-hydroxytryptamine receptor 2B; test: Agonist activity at 5-HT2B receptor at 0.1 nM to 10 uM by FLIPR assay; type: functional
[11] = Solubility of the compound in water; type: physicochemical
[12] = Half life in rat microsomes; type: ADME, Microsome
[13] = Half life in human microsomes; type: ADME, Microsome
[14] = Binding affinity to P-glycoprotein
[15] = % bound in plasma; type: ADME, cell-free; settings: read-out: PPB
Rattus norvegicus = test: Cognitive enhancing effect in rat assessed as inhibition of scopolamine-induced memory deficit at 10 mg/kg, po by novel object recognition test; type: functional, organism-based; parameters: dose 10 mg/kg
Method in brief: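 Rats given compound orally at 10 mg/kg; scopolamine-induced memory deficit assessed in a novel object recognition assay.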

D(2) dopamine receptor, sequence (P14416 whole entry): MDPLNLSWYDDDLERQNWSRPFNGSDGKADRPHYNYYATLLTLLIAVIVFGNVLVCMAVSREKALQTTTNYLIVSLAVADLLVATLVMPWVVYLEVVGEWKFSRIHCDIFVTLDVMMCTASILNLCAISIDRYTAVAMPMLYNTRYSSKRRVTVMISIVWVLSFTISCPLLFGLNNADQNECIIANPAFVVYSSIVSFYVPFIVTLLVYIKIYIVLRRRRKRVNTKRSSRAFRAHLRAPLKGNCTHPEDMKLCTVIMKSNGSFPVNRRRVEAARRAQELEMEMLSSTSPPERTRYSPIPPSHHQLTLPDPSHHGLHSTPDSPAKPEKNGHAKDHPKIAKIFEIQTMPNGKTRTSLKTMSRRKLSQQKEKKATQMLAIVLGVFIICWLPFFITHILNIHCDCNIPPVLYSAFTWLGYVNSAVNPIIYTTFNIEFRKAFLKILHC
T3 sequence (P41595 whole entry): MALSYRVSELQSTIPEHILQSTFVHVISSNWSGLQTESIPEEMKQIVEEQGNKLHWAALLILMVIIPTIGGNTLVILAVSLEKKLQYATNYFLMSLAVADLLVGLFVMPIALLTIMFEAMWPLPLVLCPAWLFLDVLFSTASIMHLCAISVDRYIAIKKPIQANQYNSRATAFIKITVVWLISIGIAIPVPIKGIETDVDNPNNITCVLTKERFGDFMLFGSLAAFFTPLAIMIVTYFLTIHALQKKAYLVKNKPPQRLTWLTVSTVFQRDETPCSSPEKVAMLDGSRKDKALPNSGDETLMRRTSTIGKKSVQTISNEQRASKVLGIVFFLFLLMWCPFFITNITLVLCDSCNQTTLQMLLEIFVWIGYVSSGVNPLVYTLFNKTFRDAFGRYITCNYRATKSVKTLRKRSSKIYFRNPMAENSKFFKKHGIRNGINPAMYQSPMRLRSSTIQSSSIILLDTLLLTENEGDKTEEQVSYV
5-hydroxytryptamine receptor 1B, sequence (P28222 whole entry): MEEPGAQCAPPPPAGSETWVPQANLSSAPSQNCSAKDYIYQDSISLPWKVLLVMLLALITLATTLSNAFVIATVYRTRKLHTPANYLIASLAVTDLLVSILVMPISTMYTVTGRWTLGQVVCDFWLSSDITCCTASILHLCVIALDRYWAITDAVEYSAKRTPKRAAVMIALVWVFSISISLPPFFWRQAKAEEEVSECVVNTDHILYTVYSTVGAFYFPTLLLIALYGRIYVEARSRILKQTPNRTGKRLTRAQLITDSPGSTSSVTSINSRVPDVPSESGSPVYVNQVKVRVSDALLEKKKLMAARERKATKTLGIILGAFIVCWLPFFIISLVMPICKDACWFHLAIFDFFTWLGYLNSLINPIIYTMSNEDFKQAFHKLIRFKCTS
5-hydroxytryptamine receptor 1D, sequence (P28221 whole entry): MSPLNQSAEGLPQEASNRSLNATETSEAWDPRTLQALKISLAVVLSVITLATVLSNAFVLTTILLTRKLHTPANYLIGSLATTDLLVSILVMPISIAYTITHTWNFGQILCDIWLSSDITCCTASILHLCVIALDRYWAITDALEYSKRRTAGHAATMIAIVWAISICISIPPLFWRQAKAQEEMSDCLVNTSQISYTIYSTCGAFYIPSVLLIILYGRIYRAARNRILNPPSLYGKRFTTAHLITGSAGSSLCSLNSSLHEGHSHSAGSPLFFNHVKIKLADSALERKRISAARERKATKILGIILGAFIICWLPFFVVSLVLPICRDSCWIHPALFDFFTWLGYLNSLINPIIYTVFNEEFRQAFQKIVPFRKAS
5-hydroxytryptamine receptor 7, sequence (P34969 whole entry): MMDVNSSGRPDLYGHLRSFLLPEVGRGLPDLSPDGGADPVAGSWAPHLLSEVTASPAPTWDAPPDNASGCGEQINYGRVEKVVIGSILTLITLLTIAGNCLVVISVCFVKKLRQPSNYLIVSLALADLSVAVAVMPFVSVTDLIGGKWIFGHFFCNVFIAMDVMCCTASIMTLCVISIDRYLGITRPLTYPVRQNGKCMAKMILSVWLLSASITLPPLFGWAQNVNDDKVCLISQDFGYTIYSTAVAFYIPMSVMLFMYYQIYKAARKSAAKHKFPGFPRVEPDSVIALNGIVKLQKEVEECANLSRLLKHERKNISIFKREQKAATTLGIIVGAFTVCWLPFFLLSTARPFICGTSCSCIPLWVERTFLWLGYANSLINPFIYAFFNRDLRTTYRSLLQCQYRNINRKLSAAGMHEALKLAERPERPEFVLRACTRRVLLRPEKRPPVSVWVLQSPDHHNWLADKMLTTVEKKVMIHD
T1 sequence (P50406 whole entry): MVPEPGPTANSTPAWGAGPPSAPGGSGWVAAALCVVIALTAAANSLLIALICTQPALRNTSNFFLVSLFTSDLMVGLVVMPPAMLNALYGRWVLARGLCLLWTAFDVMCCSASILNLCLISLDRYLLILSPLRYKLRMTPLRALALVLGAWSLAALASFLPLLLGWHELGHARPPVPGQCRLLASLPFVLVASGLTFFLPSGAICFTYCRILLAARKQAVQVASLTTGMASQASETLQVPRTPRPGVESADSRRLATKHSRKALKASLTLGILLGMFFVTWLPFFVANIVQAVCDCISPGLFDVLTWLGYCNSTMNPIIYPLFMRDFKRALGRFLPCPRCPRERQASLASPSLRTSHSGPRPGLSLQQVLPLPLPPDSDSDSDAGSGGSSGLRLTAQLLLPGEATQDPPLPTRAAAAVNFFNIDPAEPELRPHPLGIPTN

Structure (SMILES)	pKi [1]	pIC50 [2]	pKi [3]	pKi [4]	pKi [5]	pKi [6]	pKi [7]	pKi [8]	pKi [9]	pKi (D(2) dopamine receptor)	Activity [10]	solubility [11]	half-life [12]	half-life [13]	Activity [14]	fraction unbound [15]	inhibition (Rattus norvegicus)
Cl.O=C(Nc1ccc2[nH]nc(S(=O)(=O)c3cccc4ccccc34)c2c1)C1CCNCC1	8.96	8.09	5.52	< 5.30	5.87	7.48	< 5.30	< 5.30	< 5.30	< 5.30	inactive	> 100 µg/mL	> 30 min	> 30 min	inactive	> 0.2	Active
Cl.O=S(=O)(c1cccc2ccccc12)c1n[nH]c2ccc(NC3CCNCC3)cc12	9.15	7.82	< 5.30	< 5.30	< 5.30	6.17	< 5.30	5.40	< 5.30	< 5.30	inactive	> 100 µg/mL	> 30 min	> 30 min	inactive	> 0.2	Active
CC(C)c1ccc(S(=O)(=O)c2n[nH]c3ccc(NC4CCNCC4)cc23)cc1.Cl	9.00	7.85	6.07	5.56	5.83	5.75	5.75	< 5.30	< 5.30	< 5.30	inactive	> 100 µg/mL	> 30 min	> 30 min	inactive	> 0.2	–
